Here are results for two compounds from the M2OR odorant receptor database.

For one experiment, the target named is T1, OR10G8 (Homo sapiens) (UniProt Q8NGN5).
T1 sequence (whole entry): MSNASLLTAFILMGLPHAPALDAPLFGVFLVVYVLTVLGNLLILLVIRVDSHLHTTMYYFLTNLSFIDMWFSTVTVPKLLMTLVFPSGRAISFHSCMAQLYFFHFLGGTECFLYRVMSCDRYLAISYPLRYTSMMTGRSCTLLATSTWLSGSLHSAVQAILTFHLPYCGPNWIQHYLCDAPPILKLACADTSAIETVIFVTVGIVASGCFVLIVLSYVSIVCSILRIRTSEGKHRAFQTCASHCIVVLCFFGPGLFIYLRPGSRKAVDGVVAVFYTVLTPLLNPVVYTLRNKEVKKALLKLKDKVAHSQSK
The conditions noted are these: stereoisomer not certain. In outline: (§1)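 Each receptor–molecule pair is labelled responsive or non-responsive (inactive) according to whether the original authors judged the measured signal statistically different from baseline. The data were taken from the main text and supplementary material of published papers and checked for typos and inconsistencies. Assay methods differed by source, with transient luciferase assays in mammalian cell lines being common.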

The target of the next experiment is T2, OR10J5 (Homo sapiens) (UniProt Q8NHC4).
T2 sequence (whole entry): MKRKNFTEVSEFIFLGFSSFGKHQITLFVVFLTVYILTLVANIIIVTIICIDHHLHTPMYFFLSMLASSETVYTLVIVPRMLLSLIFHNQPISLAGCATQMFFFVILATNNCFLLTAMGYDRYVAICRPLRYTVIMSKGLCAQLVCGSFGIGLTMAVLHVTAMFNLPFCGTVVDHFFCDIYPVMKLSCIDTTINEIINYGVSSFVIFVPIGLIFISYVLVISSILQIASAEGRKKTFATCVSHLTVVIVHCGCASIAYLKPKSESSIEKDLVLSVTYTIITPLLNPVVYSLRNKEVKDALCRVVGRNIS
The conditions noted are these: stereoisomer not certain. In outline:
as §1
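Note: active if original authors judged signal statistically different from baseline.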

Regarding `CCCCCCCCC(=O)O`, the “odorant receptor agonist call” value in the experiment with OR10G8 (Homo sapiens) and with OR10J5 (Homo sapiens) was “inactive” throughout.
Take `O=C(c1ccccc1)c1ccccc1`: in the experiment with OR10J5 (Homo sapiens), the “odorant receptor agonist call” value was “inactive”.
